Measured values as given in the RNAGym collection of RNA variant scans (doi:10.1126/science.aae0568).
This sample holds only a part of the variants without activity.

B1: tRNA (parent)
chain: GUUCCGUUGGCGUAAUGGUAACGCGUCUCCCUCCUAAGGAGAAGACUGCGGGUUCGAGUCCCGUACGGAACG

Variants of: B1
Assay: yeast fitness relative to wild type (ratio to wild type); higher = fitter; tRNA-Arg(CCU), competitive growth, 37 C, YPD
In short: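 Amplicons of the tRNA-Arg(CCU) gene were sequenced, 100-nucleotide paired-end, from the start population and from each end population of a pooled yeast competition. The competition, in six parallel replicates, lasted 24 hours in YPD at 37°C. Fitness relative to wild type was calculated from changes in genotype frequencies. Genotypes had to have ≥ 100 starting reads, and estimates < 0.5 were set to 0.5.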

First: GUUCAGUUGGCGUAAUGGUAACGCGUCUCCCUCCUAAGGAGAAGACUGCGGGUUCGAGUCGCGUACGGAACG [C5A C61G]
Second: GUUCAGUUCGCGUAAUGGUAACGCGUCUCCCUCCUUAGGAGAAGACUGCGGGUAUGAGUCCCGUACGGAACG [C5A G9C A36U U54A C55U]
The yeast fitness of the first is higher: 0.609 for the first, at most 0.5 for the second.

First: GUUCAGUUGGCGUAAUGGUAACGCGUCUCCCUCCUAAGGAACAGACUGCCGGUUCGAGUCCCGUACGGAGCG [C5A G41A A42C G50C A70G]
Second: GUUCACUUGGCGUAGUGGUAACGCGUCUCCCUCCUAAGGGGAAGACUGCGGGUUCGAGUCCCGUACGGAACG [C5A G6C A15G A40G]
The yeast fitness of the first is higher: 0.502 for the first, at most 0.5 for the second.

Compared with GUUCAGUUGGCGUAAUGGUAACGCGUCUCCCUCCUAAGGAGAAGACUGUGGGUUCGAGUCCCGUACGGAACG [C5A C49U], GUUCAGUUGGCGUAAUGGUAACGCGUCUCCCUCCUAAGGAGAAGACUGGGGGUUCGAGUCCCGUACGGAACG [C5A C49G] is lower in yeast fitness: 0.848 for the first, 0.704 for the second.

Compared with GUUCAGUUGGCGUAAUGGUAACGCGUCUCCCUCCUAAGAAGAAGACUGCGGGUUCGAGUCCCGUACGGAACG [C5A G39A], GUUCAGUUGGCGUAAUGGUAACGCGUCUCCCUCCUAAGGAGAAGACUGCGGGUUGGAGUCCCGUACGGAACG [C5A C55G] is lower in yeast fitness: 0.83 for the first, 0.618 for the second.

GUUCAGUUGGCGUAAUGGUAACCCGUCUCCCUCCUAAGGACAAGACUGCCGGUUCGAGUCCCGUACGGAACG [C5A G23C G41C G50C] and GUUCAGUUGUCGUAAUGGUAACGCGUCUCUCUCCUAAGGAGACGACUGCGGGUUCGAGUCCCGUACGGCACG [C5A G10U C30U A43C A69C] cannot be ordered by yeast fitness: at most 0.5 for the first, at most 0.5 for the second.

First: GUUCAGUUGGCGUAAUGGUAACGCGUCUCCCUCCUAAGGAGAAGACUGCGGGUUCGAGUACCGUACGGAACG [C5A C60A]
Second: GUUCAGUUCGCGUAAUGGUAACGCGUCUCCCUCCUUAGGAGAAGACUGCAGGUUCGAGGCCCGUACGGAACG [C5A G9C A36U G50A U59G]
The yeast fitness of the first is higher: 0.651 for the first, 0.542 for the second.

Going from GUUCAAUUGGCGUAAAGGUAACGCGUCUCCCUCCUAAGGAGAAGGCUGCAGGUUCGAGUCCCGUACGGAACG [C5A G6A U16A A45G G50A] to GUUCAGUUGGCGUAAUGGUAACGCGUCUCCCUCCUAAGAAGAAGACUGCGGGUUCGAGUUCAGUACGGAACG [C5A G39A C60U C62A], the yeast fitness rises from at most 0.5 to 0.557.

GUUCAGUUGGCGUAAUGGUAACGCGUCUCCCUCCUAAGGAAAAGACUGCGGGUUCCAGUCCCGUCCGGAACG [C5A G41A G56C A65C] and GUUCAGUUGGCGUAAUAGUAACGCGUCUCCCUCAUAAGGAGAAGACUGCGGGUUCGAGUCCCGUACGGAACG [C5A G17A C34A] cannot be ordered by yeast fitness: at most 0.5 for the first, at most 0.5 for the second.

First: GUUCAGUUGGCGUAAUCGUAACGCGUCUCCCUCCUAAGGAGAUGACUGCGGGUUCGAGUCCCGUACGGAACG [C5A G17C A43U]
Second: GUUCACUUGGCGUAAUGGUAACGCGUCUCCCUCCUAAGGAGAAGACUGCGGGUUCGAGUCCCAUACGGAACG [C5A G6C G63A]
The yeast fitness of the first is higher: 0.543 for the first, at most 0.5 for the second.

First: GUUCAGUUGGCGUAAUAGUAACGCGUCUCCCUCCUAAGGAGAACACUGCGGGUUCGAGUCCCGUACGGAACG [C5A G17A G44C]
Second: GUUCAGUUGGCGUAAUCGUAAUGCGUCUCCCUCCUAAGGAGAAGACUGCGGGUUCGAGUGUCGUACGGAACG [C5A G17C C22U C60G C61U]
The yeast fitness of the first is lower: 0.532 for the first, 0.947 for the second.

GUUCAGUUGGCGUAAUAGUAACGCGUCUCCCUCCUAAGGUGAAGACUGCGGGUUCGAGUCCCGUACGGAACG [C5A G17A A40U] and GUUCAGUUGGCGUAAUGGUAACAUGUCUCCCUCCUCAGGAGAAGACUGCGGGUUCGAGUCCCGUACGGAACG [C5A G23A C24U A36C] cannot be ordered by yeast fitness: at most 0.5 for the first, at most 0.5 for the second.

First: GUUCAGUUGGCGUAAUGGUAACGCGUCUCCCUCCUAAGAAGAAGACUGUGGGUUCGAGUCCCGUACGGAACG [C5A G39A C49U]
Second: GUUCAGUUGGCGUAAUGGUAACGCAUCUAUCUCCUAAGGAGAAGACUGCGGGUUCGAGUCCCGUACGGAACG [C5A G25A C29A C30U]
The yeast fitness of the first is lower: 0.541 for the first, 0.758 for the second.

GUUCAGUUAGCGUAAUGGUAACGCGUCUCCCUCCUAAGGAAAAGACUGCGGGCUCGAGUCCCGAACGGAACG [C5A G9A G41A U53C U64A] and GUUCAGUUGGCGUAAUCGUAACGCAUCUCCCUCCUAAGGAGAAGACUGCGGGUUCGAGCCCCGUACGGAACG [C5A G17C G25A U59C] cannot be ordered by yeast fitness: at most 0.5 for the first, at most 0.5 for the second.

Going from GUUCAGUUCGCGUAAUGGUAACGCGUCUCCCUCCUAACGAGAAGACUGCGGGUUCGAGUCCCCUAUGGAACG [C5A G9C G38C G63C C66U] to GUUCACUUGGCGUAAUGGUAACGCGUCUCGCUCCUAAGGAGGAGACUGCGGGUUCGAGUCCCGUACGGAACG [C5A G6C C30G A42G], the yeast fitness rises from at most 0.5 to 0.606.

First: GUUCAGUUGGCGUAAUGGUAACGCGUCUCCCUCCUAAGAAGAAAACUGCGGGUUCGAGUCCCGUACGGAACG [C5A G39A G44A]
Second: GUUCAGUUGGCGUAAUAGUAACGCGUCUCCCUCCUGAGGAGAAGACUGCGGGUUCGAGUCCCGUACGGAGCG [C5A G17A A36G A70G]
The yeast fitness of the first is higher: 0.62 for the first, at most 0.5 for the second.

First: GUUCAGUUGGCGUAAUCCUAACGCGUCUCCCUCCUAAGGAGAAGACUGCGGGUUCGAAGCCCGUACGGAACG [C5A G17C G18C G58A U59G]
Second: GUUCAGUUGGCGUAAUCGUAACGCGUCUCCCUCCUAAGCAGAAGACUGCGGGUUCGAGUCCCGUACGGAACG [C5A G17C G39C]
The yeast fitness of the first is higher: 0.535 for the first, at most 0.5 for the second.

Going from GUUCAGUUGGCGUAAUGAUAACGCGUCUCCCUCCUAAGGAGAAGACUGCGGAUUGGAGUCCCGUACGGAACG [C5A G18A G52A C55G] to GUUCAGUUGACGUAAUGGUACCGAGUCUCCCUCCUAAGGAGAAGACUGCGGGUUCGAGUCCCGUCCGGAACG [C5A G10A A21C C24A A65C], the yeast fitness falls from 0.526 to at most 0.5.

GUUCAGUUGGCGUAAUUGUAACGCGUCUCCCUCCUAAGGAGAAGACUGCGGGUUCGAGUCCCGUACGGCGCG [C5A G17U A69C A70G] and GUUCAGUUGGCGUAAUGGUAACCCGUCUCCCGCCUAAGGAGAAGACUGCGGGUUCGAGUCCCGUACGGUACG [C5A G23C U32G A69U] cannot be ordered by yeast fitness: at most 0.5 for the first, at most 0.5 for the second.

Going from GUUCAGUUGGCGUAAUGGUAACGCGUCUCCCUCCUAAGGACAAGACUGCGGGUUCGAGUCCCGUACGGAACG [C5A G41C] to GUUCACUUGGGGUAAUGGAAACGCGUCUCCCUCCUAAGGAGAAGACUGAGGGUUCGAGUCCCGUACGGAACG [C5A G6C C11G U19A C49A], the yeast fitness falls from 0.779 to 0.571.
